In ChEMBL document CHEMBL1255315, “The hepatitis C virus replicon presents a higher barrier to resistance to nucleoside analogs than to nonnucleoside polymerase or protease inhibitors” (Antimicrob Agents Chemother, 2008):

Columns and labels:
Hepatitis C virus [1] = assay: Antiviral activity against Hepatitis C virus subtype 1b Con1 infected in human HuH7 cells after 3 days by luciferase reporter gene assay; assay type: functional, organism-based, Hepacivirus hominis; conditions: Con1, Huh-7, 72 h
Summary of the method: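 Huh7-derived 2209-23 cells stably carrying a GT 1b Con1 subgenomic replicon encoding Renilla luciferase, incubated with compound for 3 days. The EC50 is the concentration that reduces reporter luciferase activity by 50% versus untreated controls. Values are reported as mean ± SD over repeated experiments, with the number of experiments differing by compound.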

[2] = Cytotoxicity against human HuH7 cells; assay type: cell-based, Huh-7
Summary of the method: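 Viability of the stable GT 1b Con1 replicon cells was measured by MTT or WST-1 assay to give CC50, the 50% cytotoxic concentration. The number of experiments matched the EC50 determinations, and values are reported as mean ± SD.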

Hepatitis C virus [3] = assay: Antiviral activity against HCV infected in human assessed as log reduction in viral load at 4500 […] BID; assay type: functional, Hepacivirus hominis
Hepatitis C virus [4] = assay: Antiviral activity against HCV infected in human assessed as log reduction in viral load measured on day 4 postdose; assay type: functional, Hepacivirus hominis
Hepatitis C virus [5] = assay: Antiviral activity against HCV subtype 1b infected in human HuH7 cells assessed as number of resistant colonies formed at 10 times EC50 after 3 weeks; assay type: functional, Hepacivirus hominis, genotype 1b, Huh-7
Summary of the method: (§1)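 Huh7 cells stably carrying a GT 1b subgenomic neoR replicon, seeded at 1 × 10^5 cells/well with 0.5 mg/ml G418, were exposed to one or two inhibitors at multiples of EC50 (from the 3-day Con1 2209-23 luciferase assay). Medium was changed twice weekly, with a 1:4 split at ~95% confluence. After 3 weeks, cells were formaldehyde-fixed and crystal violet-stained, and colonies were counted.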

Hepatitis C virus [6] = assay: Antiviral activity against HCV subtype 1b infected in human HuH7 cells assessed as number of resistant colonies formed at 15 times EC50 after 3 weeks; assay type: functional, Hepacivirus hominis, genotype 1b, Huh-7; summary of the method: as §1
Hepatitis C virus [7] = assay: Antiviral activity against HCV genotype 1 infected in human assessed as log reduction in viral load at 750 mg administered every 8 hrs for 14 days
Hepatitis C virus [8] = assay: Antiviral activity against HCV infected in human assessed as log reduction in viral load at 800 […] SID; assay type: functional, Hepacivirus hominis

| EC50 (Hepatitis C virus [1]) [nM] | SMILES | CC50 [2] [nM] | also measured |
| --- | --- | --- | --- |
| 610 | C[C@@]1(F)[C@H](O)[C@@H](CO)O[C@H]1n1ccc(N)nc1=O | > 100000 |  |
| 1230 | C[C@@]1(O)[C@H](O)[C@@H](CO)O[C@H]1n1ccc(N)nc1=O | > 100000 |  |
| 1280 | [N-]=[N+]=N[C@]1(CO)O[C@@H](n2ccc(N)nc2=O)[C@H](O)[C@@H]1O [4'-AZIDOCYTIDINE] | > 100000 |  |
|  | CC(C)C(=O)OC[C@@]1(N=[N+]=[N-])O[C@@H](n2ccc(N)nc2=O)[C@H](OC(=O)C(C)C)[C@@H]1OC(=O)C(C)C [BALAPIRAVIR] |  | FC (Hepatitis C virus [3]): 3.7 |
|  | CC(C)[C@H](N)C(=O)O[C@@H]1[C@@H](CO)O[C@@H](n2ccc(N)nc2=O)[C@]1(C)O [VALOPICITABINE] |  | FC (Hepatitis C virus [8]): 1.2 |

| SMILES | EC50 (Hepatitis C virus [1]) [nM] | CC50 [2] [nM] | also measured |
| --- | --- | --- | --- |
| CNC(=O)c1c(-c2ccc(F)cc2)oc2cc(N(CCO)S(C)(=O)=O)c(C3CC3)cc12 [NESBUVIR] | 17 | > 100000 | FC (Hepatitis C virus [4]): 1.4; Activity (Hepatitis C virus [5]): 60; Activity (Hepatitis C virus [6]): 36 |
| CCC[C@H](NC(=O)[C@@H]1[C@H]2CCC[C@H]2CN1C(=O)[C@@H](NC(=O)[C@@H](NC(=O)c1cnccn1)C1CCCCC1)C(C)(C)C)C(=O)C(=O)NC1CC1 [TELAPREVIR] | 560 | 26700 | Activity (Hepatitis C virus [6]): 93; Activity (Hepatitis C virus [7]): > 4 log10IU/ml |
